The target of assay [1] is T1, Urotensin-2 receptor (Homo sapiens, UniProt Q9UKP6).
T1 sequence (Q9UKP6 whole entry): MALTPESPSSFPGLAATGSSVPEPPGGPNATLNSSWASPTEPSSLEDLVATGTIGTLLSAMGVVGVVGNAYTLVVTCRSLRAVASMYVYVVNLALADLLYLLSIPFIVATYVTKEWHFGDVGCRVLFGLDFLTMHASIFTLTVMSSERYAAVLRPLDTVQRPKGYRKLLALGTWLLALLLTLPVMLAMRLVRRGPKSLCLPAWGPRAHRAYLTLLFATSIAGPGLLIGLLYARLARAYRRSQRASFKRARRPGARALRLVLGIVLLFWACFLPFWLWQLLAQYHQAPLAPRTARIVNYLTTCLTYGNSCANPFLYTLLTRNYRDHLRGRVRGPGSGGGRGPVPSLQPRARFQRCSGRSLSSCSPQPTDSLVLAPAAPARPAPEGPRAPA
Kind of assay: Displacement of [125I]urotensin 2 from human UT receptor expressed in CHO-K1 cells. It counts as cell-based. A general note: Loss of bound radioactivity is the signal in a displacement assay; it reports binding, not function.

The species entered for assay [2] is Rattus norvegicus. Kind of assay: Maximum contractile response of thoracic aorta in albino Wistar rat after 30 min. The format is functional. As to conditions: for EC50: 0.5 h.
The species named for assay [3] is Rattus norvegicus. Kind of assay: Maximum contractile response of thoracic aorta in albino Wistar rat in the presence of human urotensin 2 after 30 min. It counts as functional. As to conditions: 0.5 h. Put shortly: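 Thoracic aorta from male albino Wistar rats (275–350 g), decapitated under ether anesthesia, was cut into paired strips in oxygenated Krebs–Henseleit and recorded isotonically under 5 mN load. The control strip received cumulative hU-II. The test strip received the antagonist for 30 min, then cumulative hU-II. KCl 80 mM at the end gave the maximal contraction. pK_B = log(dose ratio − 1) − log[antagonist], slope assumed −1.0, averaged over individual values. Competition was checked by Schild plot.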

The target in assay [4] is T2, Urotensin-2 receptor (Rattus norvegicus, UniProt P49684).
T2 sequence (P49684 whole entry): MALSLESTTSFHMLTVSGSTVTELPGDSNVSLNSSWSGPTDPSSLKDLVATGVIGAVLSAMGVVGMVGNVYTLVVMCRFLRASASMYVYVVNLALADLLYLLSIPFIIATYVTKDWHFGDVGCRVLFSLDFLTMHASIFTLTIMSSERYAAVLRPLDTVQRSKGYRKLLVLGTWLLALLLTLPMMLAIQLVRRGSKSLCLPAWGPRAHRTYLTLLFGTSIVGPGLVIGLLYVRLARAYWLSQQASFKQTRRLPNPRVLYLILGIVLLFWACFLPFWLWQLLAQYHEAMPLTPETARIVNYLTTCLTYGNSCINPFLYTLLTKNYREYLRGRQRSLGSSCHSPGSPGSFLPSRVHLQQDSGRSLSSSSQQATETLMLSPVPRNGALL
Nature of the assay: Antagonist activity at rat UT receptor. It counts as functional. As to conditions: read-out: pA2 (converted). In outline:
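The control strip received cumulative hU-II. The test strip received the antagonist for 30 min, then cumulative hU-II. KCl 80 mM at the end gave the maximal contraction. pK_B = log(dose ratio − 1) − log[antagonist], slope assumed −1.0, averaged over individual values. Competition was checked by Schild plot.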

Calls of active or inactive are those of the source. The calls are words filed in the database; no cut-off is given here.

The Ki is a dissociation constant, usually derived from enzyme kinetics or from competition with a known ligand. As usually defined, the EC50 is the concentration at which the effect is half-maximal. Low readings indicate an effect from little substance, high ones a need for much substance. In the case of `CC(C)[C@H](NC(=O)[C@@H]1CSSC(C)(C)[C@H](NC(=O)[C@@H](N)CC(=O)O)C(=O)N[C@@H](Cc2ccccc2)C(=O)N[C@H](Cc2c[nH]c3ccccc23)C(=O)N[C@@H](CCCCN)C(=O)N[C@@H](Cc2ccc(O)cc2)C(=O)N1)C(=O)O` [listing 1 of 2 here], the Ki at Urotensin-2 receptor [1] is listed as 1.26 nM (antagonist). Moreover, a half-maximal effect in the assay listed under Rattus norvegicus [2] (EC50) was put at 63.1 nM. The term Emax denotes the size of the effect at its maximum, as opposed to the concentration needed. As for `CC(C)[C@H](NC(=O)[C@@H]1CSSC[C@H](NC(=O)[C@@H](N)CC(=O)O)C(=O)N[C@@H](Cc2ccccc2)C(=O)N[C@@H](Cc2c[nH]c3ccccc23)C(=O)N[C@@H](CCCCN)C(=O)N[C@@H](Cc2ccc(O)cc2)C(=O)N1)C(=O)O` [listing 1 of 2 here], the maximal effect (Emax) in the assay filed under Rattus norvegicus [3] turned out to be 100%. Take `CC(C)[C@H](NC(=O)[C@@H]1CSSC(C)(C)[C@H](NC(=O)[C@@H](N)CC(=O)O)C(=O)N[C@@H](Cc2ccccc2)C(=O)N[C@H](Cc2c[nH]c3ccccc23)C(=O)N[C@@H](CCCCN)C(=O)N[C@@H](Cc2ccc(O)cc2)C(=O)N1)C(=O)O` [listing 2 of 2 here]: the Emax in the assay listed under Rattus norvegicus [3] was determined as 33%. On to `CC(C)[C@H](NC(=O)[C@@H]1CSSC(C)(C)[C@@H](NC(=O)[C@@H](N)CC(=O)O)C(=O)N[C@@H](Cc2ccccc2)C(=O)N[C@@H](Cc2c[nH]c3ccccc23)C(=O)N[C@@H](CCCN)C(=O)N[C@@H](Cc2ccc(O)cc2)C(=O)N1)C(=O)O`, for which the Activity entry in the assay listed under Rattus norvegicus [2] (filed as partial agonist) was “Partial agonist”. As for `CC(C)[C@H](NC(=O)[C@@H]1CSSC(C)(C)[C@H](NC(=O)[C@@H](N)CC(=O)O)C(=O)N[C@@H](Cc2ccccc2)C(=O)N[C@H](Cc2c[nH]c3ccccc23)C(=O)N[C@@H](CCCN)C(=O)N[C@@H](Cc2ccc(O)cc2)C(=O)N1)C(=O)O`, the inhibition constant (Ki) at Urotensin-2 receptor [1] is 2000 nM (antagonist). Besides, the outcome in the assay listed under Rattus norvegicus [2] was inactive.

With `CC(C)[C@H](NC(=O)[C@@H]1CSSC(C)(C)[C@H](NC(=O)[C@@H](N)CC(=O)O)C(=O)N[C@@H](Cc2ccccc2)C(=O)N[C@@H](Cc2c[nH]c3ccccc23)C(=O)N[C@@H](CCCN)C(=O)N[C@@H](Cc2ccc(O)cc2)C(=O)N1)C(=O)O` [listing 1 of 2 here], the Emax in the assay filed under Rattus norvegicus [3] amounted to 22%. `CC(C)[C@H](NC(=O)[C@@H]1CSSC[C@H](NC(=O)[C@@H](N)CC(=O)O)C(=O)N[C@@H](Cc2ccccc2)C(=O)N[C@@H](Cc2c[nH]c3ccccc23)C(=O)N[C@@H](CCCCN)C(=O)N[C@@H](Cc2ccc(O)cc2)C(=O)N1)C(=O)O` [listing 2 of 2 here] had a 50% effective concentration (EC50) in the assay listed under Rattus norvegicus [2] of 2.51 nM. As to `CC(C)[C@H](NC(=O)[C@@H]1CSSC[C@H](NC(=O)[C@@H](N)CC(=O)O)C(=O)N[C@@H](Cc2ccccc2)C(=O)N[C@H](Cc2c[nH]c3ccccc23)C(=O)N[C@@H](CCCN)C(=O)N[C@@H](Cc2ccc(O)cc2)C(=O)N1)C(=O)O`, the Ki on Urotensin-2 receptor [1] is 12.6 nM (antagonist). In addition, on Urotensin-2 receptor [4], the Kb is given as 10 nM (antagonist). Turning to `CC(C)[C@H](NC(=O)[C@@H]1CSSC(C)(C)[C@H](NC(=O)[C@@H](N)CC(=O)O)C(=O)N[C@@H](Cc2ccccc2)C(=O)N[C@@H](Cc2c[nH]c3ccccc23)C(=O)N[C@@H](CCCCN)C(=O)N[C@@H](Cc2ccc(O)cc2)C(=O)N1)C(=O)O` [listing 1 of 2 here], the Emax in the assay filed under Rattus norvegicus [3] stood at 97%. As for `CC(C)[C@H](NC(=O)[C@@H]1CSSC(C)(C)[C@@H](NC(=O)[C@@H](N)CC(=O)O)C(=O)N[C@@H](Cc2ccccc2)C(=O)N[C@H](Cc2c[nH]c3ccccc23)C(=O)N[C@@H](CCCN)C(=O)N[C@@H](Cc2ccc(O)cc2)C(=O)N1)C(=O)O`, the result in the assay listed under Rattus norvegicus [2] was inactive. The compound `CC(C)[C@H](NC(=O)[C@@H]1CSSC(C)(C)[C@H](NC(=O)[C@@H](N)CC(=O)O)C(=O)N[C@@H](Cc2ccccc2)C(=O)N[C@@H](Cc2c[nH]c3ccccc23)C(=O)N[C@@H](CCCCN)C(=O)N[C@@H](Cc2ccc(O)cc2)C(=O)N1)C(=O)O` [listing 2 of 2 here] had an EC50 in the assay filed under Rattus norvegicus [2] of 0.251 nM. Regarding `CC(C)[C@H](NC(=O)[C@@H]1CSSC[C@H](NC(=O)[C@@H](N)CC(=O)O)C(=O)N[C@@H](Cc2ccccc2)C(=O)N[C@@H](Cc2c[nH]c3ccccc23)C(=O)N[C@@H](CCCN)C(=O)N[C@@H](Cc2ccc(O)cc2)C(=O)N1)C(=O)O` [listing 1 of 2 here], the maximal effect (Emax) in the assay listed under Rattus norvegicus [3] turned out to be 36%. `CC(C)[C@H](NC(=O)[C@@H]1CSSC[C@H](NC(=O)[C@@H](N)CC(=O)O)C(=O)N[C@@H](Cc2ccccc2)C(=O)N[C@H](Cc2c[nH]c3ccccc23)C(=O)N[C@@H](CCCCN)C(=O)N[C@@H](Cc2ccc(O)cc2)C(=O)N1)C(=O)O` [listing 1 of 2 here]: at Urotensin-2 receptor [1], the inhibitory constant (Ki) was 1.26 nM (antagonist). Further, the EC50 in the assay filed under Rattus norvegicus [2] is 63.1 nM.

On to `CC(C)[C@H](NC(=O)[C@@H]1CSSC(C)(C)[C@H](NC(=O)[C@@H](N)CC(=O)O)C(=O)N[C@@H](Cc2ccccc2)C(=O)N[C@H](Cc2c[nH]c3ccccc23)C(=O)N[C@H](CCCN)C(=O)N[C@@H](Cc2ccc(O)cc2)C(=O)N1)C(=O)O` [listing 1 of 2 here], for which the Emax in the assay filed under Rattus norvegicus [3] worked out at 25%. Take `CC(C)[C@H](NC(=O)[C@@H]1CSSC[C@H](NC(=O)[C@@H](N)CC(=O)O)C(=O)N[C@@H](Cc2ccccc2)C(=O)N[C@@H](Cc2c[nH]c3ccccc23)C(=O)N[C@@H](CCCN)C(=O)N[C@@H](Cc2ccc(O)cc2)C(=O)N1)C(=O)O` [listing 2 of 2 here]: the Ki on Urotensin-2 receptor [1] is 10 nM (antagonist). The Kb on Urotensin-2 receptor [4] is 50.1 nM (antagonist). With `CC(C)[C@H](NC(=O)[C@@H]1CSSC[C@H](NC(=O)[C@H](CC(=O)O)NC(=O)[C@@H]2CCCN2C(=O)[C@@H](NC(=O)[C@@H](N)CCC(=O)O)[C@@H](C)O)C(=O)N[C@@H](Cc2ccccc2)C(=O)N[C@@H](Cc2c[nH]c3ccccc23)C(=O)N[C@@H](CCCCN)C(=O)N[C@@H](Cc2ccc(O)cc2)C(=O)N1)C(=O)O` [HUMAN UROTENSIN II], the Emax in the assay listed under Rattus norvegicus [3] is 100%. In addition, the EC50 in the assay filed under Rattus norvegicus [2] is 5.01 nM. With `CC(C)[C@H](NC(=O)[C@@H]1CSSC[C@H](NC(=O)[C@@H](N)CC(=O)O)C(=O)N[C@@H](Cc2ccccc2)C(=O)N[C@H](Cc2c[nH]c3ccccc23)C(=O)N[C@@H](CCCCN)C(=O)N[C@@H](Cc2ccc(O)cc2)C(=O)N1)C(=O)O` [listing 2 of 2 here], the Emax in the assay listed under Rattus norvegicus [3] was 42%. With `CC(C)[C@H](NC(=O)[C@@H]1CSSC[C@@H](NC(=O)[C@@H](N)CC(=O)O)C(=O)N[C@@H](Cc2ccccc2)C(=O)N[C@@H](Cc2c[nH]c3ccccc23)C(=O)N[C@@H](CCCN)C(=O)N[C@@H](Cc2ccc(O)cc2)C(=O)N1)C(=O)O`, in the assay filed under Rattus norvegicus [2] (filed as partial agonist), the Activity result is “Partial agonist”.

With `CC(C)[C@H](NC(=O)[C@@H]1CSSC(C)(C)[C@H](NC(=O)[C@@H](N)CC(=O)O)C(=O)N[C@@H](Cc2ccccc2)C(=O)N[C@@H](Cc2c[nH]c3ccccc23)C(=O)N[C@@H](CCCN)C(=O)N[C@@H](Cc2ccc(O)cc2)C(=O)N1)C(=O)O` [listing 2 of 2 here], the inhibition constant (Ki) on Urotensin-2 receptor [1] was 15.8 nM (antagonist). Regarding `CC(C)[C@H](NC(=O)[C@@H]1CSSC(C)(C)[C@@H](NC(=O)[C@@H](N)CC(=O)O)C(=O)N[C@@H](Cc2ccccc2)C(=O)N[C@H](Cc2c[nH]c3ccccc23)C(=O)N[C@H](CCCN)C(=O)N[C@@H](Cc2ccc(O)cc2)C(=O)N1)C(=O)O`, the Activity entry in the assay filed under Rattus norvegicus [2] (filed as partial agonist) was “Partial agonist”. Consider `CC(C)[C@H](NC(=O)[C@@H]1CSSC(C)(C)[C@H](NC(=O)[C@@H](N)CC(=O)O)C(=O)N[C@@H](Cc2ccccc2)C(=O)N[C@H](Cc2c[nH]c3ccccc23)C(=O)N[C@H](CCCN)C(=O)N[C@@H](Cc2ccc(O)cc2)C(=O)N1)C(=O)O` [listing 2 of 2 here], for which the Ki on Urotensin-2 receptor [1] was 398 nM (antagonist). Consider `CC(C)[C@H](NC(=O)[C@@H]1CSSC[C@@H](NC(=O)[C@@H](N)CC(=O)O)C(=O)N[C@@H](Cc2ccccc2)C(=O)N[C@H](Cc2c[nH]c3ccccc23)C(=O)N[C@@H](CCCN)C(=O)N[C@@H](Cc2ccc(O)cc2)C(=O)N1)C(=O)O`, for which, in the assay listed under Rattus norvegicus [2], the outcome was inactive.

These data come from ChEMBL document CHEMBL1139480, “Urotensin-II receptor ligands. From agonist to antagonist activity” (J Med Chem, 2005).
